Most compounds without a hit are left out; they make up all but 1.3% or so of the library.
MT1-MMP act inh: blockers of MT1-MMP proenzyme processing, primary screen, HT1080 RFP-PRO-GFP cells, GFP/RFP fluorescence. Matrix metalloproteinase-14 (Homo sapiens), P50281. GFP/RFP ratio fluorescence, overnight; percent of plate control window, DMSO zero. GFP/RFP ratio change, % at 20 µM. 360,000 tested, 0.061% active. AID 651647, 2012;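 active = GFP/RFP ratio change of at least 30% with cell ATP level not reduced by more than half and red fluorescence within 50% of control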
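Test system: HT1080 RFP-PRO-GFP cells; Benchmarks: DMSO and RFP-L50D-GFP cell wells; Timing: cells overnight before dosing, compound overnight, 37 °C, 5% CO2; Compound: one 20 µM compound dose with 1% DMSO; Read-out: GFP/RFP fluorescence ratio.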
ANO1 activ: TMEM16A chloride channel activators or potentiators, primary screen, cell-based, HTS; Anoctamin-1 (Mus musculus), Q8BHY3; HEK293 TMEM16A/YFP-H148Q/I152L, iodide quench fluorescence; hits give low values; B-score at 10 µM; 340,000 tested, 0.3% active;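 active = fluorescence-ratio B-score plate-corrected deviation score at least 3 library SD below zero, with starting fluorescence score within 5 deviations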;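 also: channel opened by trigger with iodide after compound preincubation; score built on the fluorescence ratio of max minus min over baseline; more negative score means more quench and so TMEM16A activation or potentiation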
DAGLB inh: DAGLB lipase inhibitors, primary screen, biochemical, fluorescence, HTS; AID 504411, 2011; 340,000 tested, 0.059% active; inhibition, % at 5.17 µM; Diacylglycerol lipase-beta (Homo sapiens), Q8NCG7; HEK293T DAGLB membrane lysate, EnzChek fluorogenic substrate; in the data active = inhibition above about 34%;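 also: 0% = enzyme with vehicle and 100% = wells lacking enzyme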
ANO1 block: TMEM16A chloride channel inhibitors, primary screen, cell-based, HTS; 310,000 tested, 1.2% active; normalized B-score (activity score, 25-100; higher = stronger inhibition) at 10 µM; Anoctamin-1 (Mus musculus), Q8BHY3; HEK293 TMEM16A/YFP iodide influx fluorescence, ionomycin;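 active = ratio plate-corrected score three or more library SD toward inhibition, starting fluorescence score within five deviations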;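 also: score derived from kinetic fluorescence span divided by baseline fluorescence per well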
TMEM16A reconf: TMEM16A chloride channel inhibitors, confirmation, cell-based, re-confirmation. shares compounds with ANO1 block. HEK293 TMEM16A/YFP-H148Q, iodide quench fluorescence; ionomycin added to raise cell calcium. inhibition, % at 10 µM. 2,300 tested, 39% active;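 active = mean duplicate percent inhibition, scaled so buffer wells are 0 and the reference blocker 100, over three buffer SD above buffer mean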
TMEM16A Ca cntr: calcium mobilization in TMEM16A/YFP HEK293 cells, confirmation, counter-screen for TMEM16A inhibitor project. shares compounds with ANO1 block. Fluo4 calcium mobilization. calcium response (% of ionomycin), % at 10 µM. 2,300 tested, 2% active. AID 652231, 2013;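 active = duplicate-averaged calcium signal over 20% of the ionomycin maximum, relative to buffer baseline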;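 also: each well's signal is peak minus trough fluorescence divided by its pre-addition baseline; 0% = buffer wells and 100% = ionomycin wells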
Parental YFP cnt: iodide YFP quench changes in parental YFP-HEK293, counter-screen for TMEM16A inhibitor project, cell-based. shares compounds with ANO1 block. ionomycin. YFP ratio F(max-min)/F0 at 10 µM. 2,300 tested, under 10 active. AID 652233, 2013;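 active = yellow fluorescent protein signal ratio exceeding the buffer control mean by over 5 SD of those controls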;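 also: ratio is mean of duplicate wells from kinetic YFP trace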
ClC-1 rat inh: ClC-1 chloride channel inhibition, selectivity assay for TMEM16A inhibitor project, cell-based, voltage-dependent ClC-1; shares compounds with ANO1 block; ratio percent, % at 10 µM; AID 652236, 2013; CHO ClC-1-YFP, iodide influx fluorescence quench; iodide control reads 0, buffer control 100; 2,300 tested, under 10 active;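 active = duplicate-mean ratio percent above the mean of iodide-only control wells, which defines zero, plus 5 of their SD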;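 also: higher percent means stronger block of ClC-1 iodide influx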
Target sequence (P35524 whole entry, looked up): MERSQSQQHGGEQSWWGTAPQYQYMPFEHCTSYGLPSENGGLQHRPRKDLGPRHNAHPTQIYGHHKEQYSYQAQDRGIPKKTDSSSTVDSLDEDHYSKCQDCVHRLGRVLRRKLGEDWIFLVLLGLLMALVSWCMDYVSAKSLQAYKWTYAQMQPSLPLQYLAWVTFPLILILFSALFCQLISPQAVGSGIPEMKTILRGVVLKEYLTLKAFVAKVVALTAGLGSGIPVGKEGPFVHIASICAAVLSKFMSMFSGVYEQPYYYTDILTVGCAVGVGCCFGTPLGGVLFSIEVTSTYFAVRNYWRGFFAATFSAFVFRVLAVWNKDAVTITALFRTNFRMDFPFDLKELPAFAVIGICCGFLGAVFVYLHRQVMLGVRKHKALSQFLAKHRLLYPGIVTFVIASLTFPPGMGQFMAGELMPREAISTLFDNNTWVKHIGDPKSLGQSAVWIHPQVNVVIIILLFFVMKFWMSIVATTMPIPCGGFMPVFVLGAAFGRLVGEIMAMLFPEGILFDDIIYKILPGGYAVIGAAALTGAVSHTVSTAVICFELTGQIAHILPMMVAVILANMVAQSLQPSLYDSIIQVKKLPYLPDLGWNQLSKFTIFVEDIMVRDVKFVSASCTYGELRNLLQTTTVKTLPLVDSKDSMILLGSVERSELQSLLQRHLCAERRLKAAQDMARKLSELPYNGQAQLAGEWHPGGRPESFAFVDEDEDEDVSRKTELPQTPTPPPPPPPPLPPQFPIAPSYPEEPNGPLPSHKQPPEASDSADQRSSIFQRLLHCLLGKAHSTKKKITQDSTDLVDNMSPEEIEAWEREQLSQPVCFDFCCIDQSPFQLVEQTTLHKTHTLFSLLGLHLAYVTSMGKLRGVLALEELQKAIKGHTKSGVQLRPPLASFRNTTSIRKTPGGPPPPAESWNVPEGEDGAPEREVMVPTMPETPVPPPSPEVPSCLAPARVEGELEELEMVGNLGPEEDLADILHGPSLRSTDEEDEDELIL
* = called active by the depositor.

For O=C1OCCOC2CCCc3oc(C4=CCCCC4)c1c32 (stereo not given) the results were MT1-MMP act inh 4.
For Cc1ccc(Nc2nc(-c3c(C)nc4ncccn34)cs2)cc1 the results were MT1-MMP act inh 9, ANO1 activ inactive, DAGLB inh 0 and ANO1 block inactive.
For O=C(c1cc(COc2c(F)cccc2F)on1)N1CCC(c2ccncc2)CC1 the results were MT1-MMP act inh -9, ANO1 activ inactive, DAGLB inh 0, ANO1 block 25*, TMEM16A reconf inactive, TMEM16A Ca cntr inactive, Parental YFP cnt -1.2 and ClC-1 rat inh -22.
`CC(=O)N1c2ccc(S(=O)(=O)N3CCCCC3)cc2CC1C(=O)Nc1ccc(F)cc1C` (stereo not given) gave MT1-MMP act inh -3, ANO1 activ inactive, DAGLB inh 3 and ANO1 block inactive.
O=C(O)c1ccc(NC(C(=O)c2ccccc2)c2ccccc2)cc1 (stereo not given) was read as MT1-MMP act inh -5, ANO1 activ inactive and DAGLB inh -2.
Screening CC(C)c1ccc(NC2CCCN(C(=O)c3n[nH]c4c3CCC4)C2)cc1 (stereo not given) returned MT1-MMP act inh -1, ANO1 activ inactive, DAGLB inh 0, ANO1 block 25*, TMEM16A reconf 20%*, TMEM16A Ca cntr inactive, Parental YFP cnt -1.1 and ClC-1 rat inh -16.
Clc1ccc(Cc2ccc(SCc3ccccc3)nn2)c(Cl)c1 was read as MT1-MMP act inh 2, ANO1 activ inactive, DAGLB inh -13, ANO1 block 25*, TMEM16A reconf inactive, TMEM16A Ca cntr inactive, Parental YFP cnt -1.3 and ClC-1 rat inh -13.
`O=C(Nc1ccc(S(=O)(=O)N2CCCC2)cc1)c1ccc(CN2CCOCC2)cc1` gave MT1-MMP act inh 4, ANO1 activ inactive, DAGLB inh 0, ANO1 block 100*, TMEM16A reconf 46%*, TMEM16A Ca cntr inactive, Parental YFP cnt -0.88 and ClC-1 rat inh -16.
CC(=O)c1ccc(NC(=S)NC(C)CCc2ccccc2)cc1 (stereo not given) was read as MT1-MMP act inh 5, ANO1 activ inactive, DAGLB inh 0, ANO1 block 25*, TMEM16A reconf inactive, TMEM16A Ca cntr inactive, Parental YFP cnt -1.1 and ClC-1 rat inh -1.
`CCCCCCCCN1C(=O)[C@H](CC(=O)N2CCN(C(=O)C3CC3)CC2)C[C@@]2(C(=O)OC)CC(C)(C)CC=C12` gave MT1-MMP act inh -4.
Screening CCOc1ccccc1C(=O)OCC(=O)Nc1ccc(N2CCCCC2)cc1 returned MT1-MMP act inh -2, ANO1 activ inactive, DAGLB inh -1 and ANO1 block inactive.
Screening COc1cc(C2c3c(oc4ccccc4c3=O)C(=O)N2Cc2ccco2)ccc1O (stereo not given) returned MT1-MMP act inh -1, ANO1 activ inactive, DAGLB inh -2, ANO1 block 25*, TMEM16A reconf inactive, TMEM16A Ca cntr inactive, Parental YFP cnt -0.9 and ClC-1 rat inh -4.
CCCCCCn1c(=O)n2n(c1=O)C[C@]1(OC(=O)NC3CCCC3)CN(S(=O)(=O)c3ccc(C)cc3)C[C@]1(O)C2 was read as MT1-MMP act inh 1 and DAGLB inh -1.
